Data: ChEMBL document CHEMBL1124780, “Phenyl selenones: alkyl transfer by selenium-carbon bond cleavage” (J Med Chem, 1990)

Experiments:
[1] = Half-life after NBP alkylation; type: ADME
Outline: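 NBP alkylation at 37 °C in aqueous acetone (52.2:47.8, v/v) with 40.6 mM NBP (pseudo-first-order excess), 17.4 mM Tris-HCl pH 7.4, and 0.087 or 0.174 mM alkylating agent. First-order rate constants were taken from plots of log(percent remaining alkylating species) vs time. Adduct was read at 560 nm after triethylamine alkalization.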

[2] = Pseudo first order rate constant of NBP alkylation was determined at 37 degree Centigrade; type: ADME
Outline: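 Alkylating agent (0.087 or 0.174 mM) reacted at 37 °C with 4-(4-nitrobenzyl)pyridine (40.6 mM, pseudo-first-order excess). Medium was aqueous acetone (52.2:47.8 v/v) with 17.4 mM Tris-HCl, pH 7.4. k' was taken from plots of log(% remaining alkylating species) vs time.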

[3] = tested on: CCRF-CEM; assay: In vitro growth inhibition against CCRF-CEM human lymphoblast cells; type: functional, cell-based
Outline: (§1)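 Cells were exposed to drug in vitro for 48 h (L1210 murine leukemia; CCRF-CEM human lymphoblast). The value is the drug concentration giving 50% growth inhibition.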

[4] = tested on: L1210; assay: In vitro growth inhibition against L1210 murine leukemia cells; type: functional, cell-based; settings: Mus musculus; outline: as §1

Compound | half-life [1] | k' [2] | IC50 [3] | IC50 [4]
O=S(=O)(CCCl)c1ccccc1 | > 96 h | < 0.00012 min⁻¹ | 2.25 µM | 2.3 µM
ClCC[Se]CCCl | 0.004 h | – | – | –
CC[Se](=O)(=O)c1ccccc1 | 4.67 h | 0.00248 min⁻¹ | 10 µM | 5 µM
CS(=O)(=O)CS(=O)(=O)OCCCl | 9.4 h | 0.00123 min⁻¹ | – | 3 µM
COc1ccc([Se](=O)(=O)CCCl)cc1 | 9.25 h | 0.00125 min⁻¹ | 0.14 µM | 0.36 µM
